NPY-Y2 antag: NPY-Y2 receptor antagonists, primary screen, cell-based. Neuropeptide Y receptor type 2 (Homo sapiens), P49146. NPY-Y2 expressing cells, antagonist mode. inhibition, % at 2.7 µM. actives 0.99% (n = 140,000). AID 793, 2007; in the data active means inhibition above about 17%
WT yeast gro inh: growth inhibition of WT strain, primary screen, mitochondrial fusion inhibitor project, WT and mutant strains, chemical genetic; mitochondrial fusion phenotypic screen; inhibition, % at 10 µM; actives 2.1% (n = 190,000); AID 1362, 2008; in the data active means inhibition above about 58%; tested in S. cerevisiae
NPY-Y2 PAM-ag: NPY-Y2 potentiators or agonists, primary screen, cell-based; Neuropeptide Y receptor type 2 (Homo sapiens), P49146; cells expressing NPY-Y2, potentiator/agonist read-out; activation, % at 3.6 µM; actives 0.45% (n = 220,000); AID 1359, 2008; in the data active means activation above about 27%;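 further: cells stimulated with NPY near EC25 plus isoproterenol at EC100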
RAM network inh: inhibitors of the yeast RAM network, primary screen, dse1pr::URA3 reporter, 5-FOA selection. actives 1.8% (n = 190,000). inhibition, % at 50 µM. S. cerevisiae dse1pr::URA3 reporter, 5-FOA growth OD615, 2 d; analog-sensitive cbk1-as2 kinase mutant strain;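 active means inhibition above a set limit, 3 SD over mean compound inhibition, cut at about 8.4% in these data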;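 further: inhibition rescues growth on 5-FOA so higher OD means more RAM inhibition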
NPY1 pot ag: NPY-Y1 receptor potentiators or agonists, primary screen, cell-based; NPY-Y1 expressing cells, potentiator/agonist activation; activation, % at 3.6 µM; actives 0.37% (n = 220,000); AID 1304, 2008; in the data active means activation above about 33%, passing the limit was not always enough;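 further: cells stimulated with NPY at EC10 then isoproterenol at EC100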
Target sequence (P25929 whole entry, looked up): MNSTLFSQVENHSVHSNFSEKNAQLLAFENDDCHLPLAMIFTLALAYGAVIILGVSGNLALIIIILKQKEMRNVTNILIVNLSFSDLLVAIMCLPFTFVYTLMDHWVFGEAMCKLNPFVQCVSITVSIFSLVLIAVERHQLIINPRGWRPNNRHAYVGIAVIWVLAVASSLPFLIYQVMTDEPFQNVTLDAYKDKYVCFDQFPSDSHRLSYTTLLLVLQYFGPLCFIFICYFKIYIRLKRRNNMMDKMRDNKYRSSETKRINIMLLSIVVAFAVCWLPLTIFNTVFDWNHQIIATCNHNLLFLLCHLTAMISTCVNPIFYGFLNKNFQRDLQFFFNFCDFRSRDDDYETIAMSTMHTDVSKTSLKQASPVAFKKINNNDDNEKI
NPY-Y1 antag: NPY-Y1 receptor antagonists, primary screen, cell-based | HEK293-CNG Y1 cells, membrane potential fluorescence; NPY at EC95, then isoproterenol | inhibition, % at 3.6 µM | actives 1% (n = 200,000);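 active means inhibition above the campaign mean inhibition of all tested compounds plus 3 SD, cut at about 20% in these data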
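material = HEK293 cells with Y1 receptor plus CNG channel | also added = NPY 25 nM then isoproterenol 1 µM plus Ro 20-1724 25 µM | schedule = dye 3 h, compound 60 min room temperature, stimulation 45 min | measured by = membrane potential fluorescence | benchmarks = high control isoproterenol alone, low control NPY with isoproterenol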
Numbers stand for hits; n = inactive; x = no result shown. Only some compounds are listed: those with a hit (about 4.9% of all), similar ones and a draw of the others.

SMILES | NPY-Y2 antag | WT yeast gro inh | NPY-Y2 PAM-ag | RAM network inh | NPY1 pot ag | NPY-Y1 antag
CCN(Cc1cc2ccc(C)cc2[nH]c1=O)C(=O)c1ccncc1 | n | 60.2 | n | n | n | n
COCCCNC(=S)NCCCNc1nc2cc(C)cc(C)c2cc1C#N | x | n | n | n | n | n
COc1ccc(CCNC(=O)CCNS(=O)(=O)c2cccc3nonc23)cc1OC | n | n | n | n | n | n
CCn1c(SCc2cccc(C(F)(F)F)c2)nnc1-c1ccco1 | n | n | n | 9.6 | n | n
COc1ccc(CCNC(=O)CSc2nc(O)cc(=O)[nH]2)cc1OC | x | x | n | x | n | x
CCN1CCCC1CNS(=O)(=O)c1cccc(C(F)(F)F)c1 (configuration not stated) | x | n | n | n | n | n
COc1ccccc1/C=C(/CC(=O)NCc1ccc2c(c1)OCO2)c1nc2ccccc2s1 | n | n | n | n | n | n
CCOC(=O)C1=C(C)NC(=S)NC1c1ccc(-c2ccc(Cl)cc2)o1 (configuration not stated) | n | 65.6 | n | n | n | n
COC(=O)CSc1nnc(-c2ccc(S(=O)(=O)NCc3ccccc3Cl)cc2)o1 | n | n | 81 | n | 80 | n
Cc1ccc(-c2cc(-c3ccccc3C)[nH]n2)c(O)c1 | n | 65 | n | n | n | n
Cc1ccc(NC(=O)c2cc(N3C(=O)C=CC3=O)ccc2Cl)cc1C | n | n | n | n | n | n
C[n+]1ccc(/C=C/c2ccccc2O)c2ccccc21 | x | 65 | n | n | n | n
O=C(CSc1ccc2nnc(-c3ccc(F)cc3)n2n1)NCc1ccco1 | n | n | n | n | n | n
CCn1c(SCC(N)=O)nnc1-c1ccco1 | n | n | n | n | n | n
Oc1ccc(/C=N/Nc2nc(N3CCCCCC3)nc(N3CCCCCC3)n2)c(O)c1 | x | 74 | n | n | n | n
O=C(Oc1cccc(C(=S)N2CCCCC2)c1)c1ccccc1 | x | 60 | n | n | n | n
Cc1cc(C(=O)Nc2nc3c(s2)CCCC3)no1 | n | n | n | n | n | n
CSc1ccc(CNc2ccc(Cl)cc2)cc1 | n | n | n | n | n | n
Fc1cccc(Cc2noc(CN3CCCN(C4Cc5ccccc5C4)CC3)n2)c1 | x | n | n | n | n | 21.5
CCOC(=O)N1CCN(c2ncnc3c2[nH]c2ccc(F)cc23)CC1 | n | n | n | n | n | n
O=C(Oc1ccc(C(=S)N2CCCCC2)cc1)c1ccccc1 | x | n | n | n | n | n
CCC(=O)N1CCN(c2cc(C)ccc2C)CC1 | n | n | n | n | n | n
O=C(CSc1nc2ccccc2s1)NCCOc1ccccc1 | n | n | n | n | n | n
O=C(COC(=O)c1cccc([N+](=O)[O-])c1)NCC1CCCO1 (configuration not stated) | x | x | n | n | n | n
Cc1cccc(OCC(=O)NC2CCCc3ccccc32)c1C (configuration not stated) | n | n | n | n | n | n
SMILES | NPY-Y2 antag | WT yeast gro inh | NPY-Y2 PAM-ag | RAM network inh | NPY1 pot ag | NPY-Y1 antag
CSc1cccc(NC(=O)/C=C/c2cccc(Cl)c2)c1 | n | 82.8 | n | 9.1 | n | n
N#C/C(=C\c1ccccc1OCc1ccc(C(=O)O)cc1)C(=O)Nc1ccc(O)cc1 | x | n | n | n | n | n
NNc1nc(-c2ccccc2)cc(-c2ccccc2)n1 | x | 70 | n | n | n | n
c1ccc2[nH]c(SCc3cscn3)nc2c1 | n | n | n | n | n | n
CCOc1cc(CN2CCCC(C(=O)c3cccc(C(F)(F)F)c3)C2)ccc1O (configuration not stated) | x | n | n | n | n | n
CCOC(=O)c1cc([N+](=O)[O-])c([N+](=O)[O-])cc1NC(C)=O | n | 76 | n | n | n | n
